Reference: ChEMBL document CHEMBL4428051, “Preclinical Activity of New [1,2]Oxazolo[5,4-e]isoindole Derivatives in Diffuse Malignant Peritoneal Mesothelioma” (J Med Chem, 2016)
Activity calls are given as the source filed them. No cut-off for these calls is given here.

Key:
Homo sapiens [1] = species on record: Homo sapiens; assay: Cell cycle arrest in human STO cells assessed as decrease in cell levels at S phase at IC50 to IC80 after 48 to 72 hrs by propidium iodide staining-based flow cytometric method; format: functional
Method in brief: (§1)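 Cells exposed to drug or 1% (v/v) DMSO control for 48 and 72 h. Adherent and floating cells fixed in 70% EtOH, then stained 30 min at 4 °C with propidium iodide 50 μg/mL, RNase and 0.05% Nonidet-P40 in PBS. Flow cytometry read ≥30000 events; G1, S and G2/M percentages fitted with the Modfit model; mean of three independent experiments.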

Tubulin (Homo sapiens) [2] = target: T1, Tubulin (Homo sapiens) (UniProt P68371+Q9H4B7+P0DPH7+P68366+Q13509+Q71U36+P04350+Q3ZCM7+P07437+P68363+Q9BQE3+Q6PEY2+Q13885+Q9BVA1+Q9BUF5); assay: Inhibition of tubulin polymerization in human MP4 cells at IC50 after 24 hrs by Western blot analysis relative to soluble fraction of tubulin; format: cell-based
Homo sapiens [3] = species on record: Homo sapiens; assay: Induction of apoptosis in human MP4 cells assessed as increase in caspase-3 catalytic activity by measuring DEVD-pNA hydrolysis at IC50 to IC80 by spectrofluorometric method; format: functional, cell-based; conditions: TDE = time-dependent effect
[4] = Growth inhibition of human MP4 cells after 72 hrs by MTS assay; format: functional
Method in brief: (§2)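 DMPM lines were kept in DMEM F12 with 10% heat-inactivated FBS at 37 °C, 5% CO₂. 4500 cells/well were plated 24 h, then exposed 72 h to 0.1−100 μM; vehicle was 0.01% DMSO. MTS read at OD 490 nm and expressed as % of DMSO-treated cells. Eight replicates per condition, ≥3 independent repeats. IC50 and IC80 were taken graphically from dose–response curves.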

[5] = Cell cycle arrest in human STO cells assessed as mitotic cells at IC50 after 72 hrs by MPM2 staining-based fluorescence microscopic analysis relative to control; format: functional
[6] = Toxicity in athymic nude mouse xenografted with human STO cells assessed as body weight loss at 5 mg/kg, ip administrated every 7 days for 4 weeks starting from day 10 post tumor implantation; format: organism-based; conditions: in vivo
Method in brief: (§3)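 Female nude mice, 6−8 weeks old, with 10⁷ exponentially growing STO cells injected subcutaneously into the right flank. Eight mice per group, randomly assigned to vehicle control or treatment. Compound was given ip in 10% DMSO / 90% saline. Tumor diameters were measured weekly by caliper.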

Homo sapiens [7] = species on record: Homo sapiens; assay: Cell cycle arrest in human MP4 cells assessed as decrease in cell levels at G1 phase at IC50 to IC80 after 48 to 72 hrs by propidium iodide staining-based flow cytometric method; format: functional; method in brief: as §1
[8] = Toxicity in athymic nude mouse xenografted with human STO cells assessed as drug tolerance at 5 mg/kg, ip administrated every 7 days for 4 weeks starting from day 10 post tumor implantation; format: organism-based; conditions: in vivo; method in brief: as §3
Homo sapiens [9] = species on record: Homo sapiens; assay: Cell cycle arrest in human STO cells assessed as decrease in cell levels at G1 phase at IC50 to IC80 after 48 to 72 hrs by propidium iodide staining-based flow cytometric method; format: functional; method in brief: as §1
[10] = Toxicity in athymic nude mouse xenografted with human STO cells assessed as mortality at 5 mg/kg, ip administrated every 7 days for 4 weeks starting from day 10 post tumor implantation; format: organism-based; conditions: in vivo; method in brief: as §3
Homo sapiens [11] = species on record: Homo sapiens; assay: Cell cycle arrest in human STO cells assessed as accumulation at G2/M phase at IC50 to IC80 by propidium iodide staining-based flow cytometric method; format: functional; conditions: TDE = time-dependent effect; method in brief: as §1
Tubulin (Sus scrofa) [12] = target: T2, Tubulin (Sus scrofa) (UniProt P02554+P02550); assay: Inhibition of GTP-induced porcine tubulin polymerization at 10 uM measured every minute up to 60 mins relative to control; format: protein assay
T2 sequence (P02550 whole entry, looked up): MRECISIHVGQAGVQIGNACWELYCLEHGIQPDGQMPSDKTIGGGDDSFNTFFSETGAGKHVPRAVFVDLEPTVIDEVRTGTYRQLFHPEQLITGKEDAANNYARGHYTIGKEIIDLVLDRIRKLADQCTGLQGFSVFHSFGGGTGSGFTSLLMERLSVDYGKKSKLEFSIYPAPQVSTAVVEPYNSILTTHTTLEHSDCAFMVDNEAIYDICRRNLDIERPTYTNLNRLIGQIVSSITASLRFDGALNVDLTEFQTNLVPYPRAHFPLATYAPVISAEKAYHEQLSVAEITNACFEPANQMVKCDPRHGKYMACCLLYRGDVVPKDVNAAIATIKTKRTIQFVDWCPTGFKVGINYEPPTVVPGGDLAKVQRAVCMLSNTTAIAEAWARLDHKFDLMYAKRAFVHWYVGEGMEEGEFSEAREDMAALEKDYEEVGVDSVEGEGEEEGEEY
T2 sequence (P02554 whole entry, looked up): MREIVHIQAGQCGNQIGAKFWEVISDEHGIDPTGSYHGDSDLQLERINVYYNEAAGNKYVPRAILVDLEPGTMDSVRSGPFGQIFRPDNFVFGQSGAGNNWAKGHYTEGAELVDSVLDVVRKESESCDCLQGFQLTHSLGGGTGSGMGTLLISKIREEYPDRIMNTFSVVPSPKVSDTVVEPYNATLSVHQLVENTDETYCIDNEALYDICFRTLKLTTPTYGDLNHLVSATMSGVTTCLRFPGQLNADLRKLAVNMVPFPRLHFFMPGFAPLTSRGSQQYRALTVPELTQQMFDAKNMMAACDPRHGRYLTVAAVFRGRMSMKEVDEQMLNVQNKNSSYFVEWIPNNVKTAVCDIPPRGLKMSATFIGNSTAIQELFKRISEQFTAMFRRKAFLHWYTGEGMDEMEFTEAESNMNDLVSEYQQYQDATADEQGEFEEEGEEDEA
Method in brief: (§4)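 Test agent or taxol/vinorelbine was added at 10 μmol/L. Polymerization was started at 37 °C and followed by absorbance at 340 nm every minute up to 60 min.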

[13] = Antitumor activity against human STO cells xenografted in athymic nude mouse assessed as tumor growth inhibition at 5 mg/kg, ip administrated every 7 days for 4 weeks starting from day 10 post tumor implantation relative to control; format: functional; conditions: read-out: TGI
Method in brief: (§5)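 Female nude mice, 6−8 weeks old, given 10⁷ exponentially growing STO cells s.c. in the right flank; 8 mice/group. Drug in 10% DMSO/90% saline, 5 mg/kg ip q7dx4 from day 10 after inoculum; controls got vehicle. Tumour diameters caliper-measured weekly, TV = d²×D/2, TVI% = 100 − (mean TV treated/mean TV control × 100). Ki67 staining on formalin-fixed paraffin sections of tumours after the last treatment.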

[14] = Growth inhibition of human STO cells after 72 hrs by MTS assay; format: functional; method in brief: as §2
[15] = Growth inhibition of human MP8 cells after 72 hrs by MTS assay; format: functional; conditions: MP8, 72 h; method in brief: as §2
Homo sapiens [16] = species on record: Homo sapiens; assay: Cell cycle arrest in human MP4 cells assessed as accumulation at G2/M phase at IC50 to IC80 by propidium iodide staining-based flow cytometric method; format: functional; conditions: TDE = time-dependent effect; method in brief: as §1
Homo sapiens [17] = assay: Antitumor activity against human STO cells xenografted in athymic nude mouse assessed as suppression of cell proliferation at 5 mg/kg, ip administrated every 7 days for 4 weeks starting from day 10 post tumor implantation measured post last dose by Ki67 immunohistochemical staining-based assay; format: functional, organism-based; method in brief: as §5
[18] = Induction of apoptosis in human MP4 cells assessed as increase in caspase-3 catalytic activity by measuring DEVD-pNA hydrolysis at IC80 after 72 hrs by spectrofluorometric method relative to control; format: functional
Method in brief: (§6)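 STO and MP4 cells were exposed 72 h to drug or to 1% (v/v) DMSO control, then washed, pelleted and lysed. Total protein was mixed with DEVD-pNA for 1 h at 37 °C. Hydrolysis was read fluorometrically, ex 380/em 460 nm, as relative fluorescence units. Mean of three independent experiments.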

WI-38 = assay: Growth inhibition of human WI38 cells after 72 hrs by MTS assay; format: cell-based; conditions: WI-38, 72 h
[19] = test system: Panel NCI-60 (60 carcinoma cell lines); assay: Growth inhibition of human NCI60 cells at 10^-4 to 10^-8 M after 48 hrs by sulforhodamine B assay; format: functional, cell-based
Tubulin (Homo sapiens) [20] = target: T1, Tubulin (Homo sapiens); assay: Inhibition of tubulin polymerization in human STO cells at IC50 after 24 hrs by Western blot analysis relative to soluble fraction of tubulin; format: cell-based
[21] = Cell cycle arrest in human MP8 cells assessed as mitotic cells at IC50 after 72 hrs by MPM2 staining-based fluorescence microscopic analysis relative to control; format: functional
Homo sapiens [22] = species on record: Homo sapiens; assay: Cell cycle arrest in human MP4 cells assessed as decrease in cell levels at S phase at IC50 to IC80 after 48 to 72 hrs by propidium iodide staining-based flow cytometric method; format: functional; method in brief: as §1
Homo sapiens [23] = species on record: Homo sapiens; assay: Induction of apoptosis in human STO cells assessed as increase in caspase-3 catalytic activity by measuring DEVD-pNA hydrolysis at IC50 to IC80 by spectrofluorometric method; format: functional, cell-based; conditions: TDE = time-dependent effect
[24] = Induction of apoptosis in human STO cells assessed as increase in caspase-3 catalytic activity by measuring DEVD-pNA hydrolysis at IC80 after 72 hrs by spectrofluorometric method relative to control; format: functional; method in brief: as §6
Homo sapiens [25] = species on record: Homo sapiens; assay: Cell cycle arrest in human MP4 cells assessed as accumulation at G2/M phase at IC50 after 48 to 72 hrs by propidium iodide staining-based flow cytometric method; format: functional; method in brief: as §1
Homo sapiens [26] = species on record: Homo sapiens; assay: Cell cycle arrest in human STO cells assessed as accumulation at G2/M phase at IC50 after 48 to 72 hrs by propidium iodide staining-based flow cytometric method; format: functional; method in brief: as §1
Homo sapiens [27] = species on record: Homo sapiens; assay: Cell cycle arrest in human MP4 cells assessed as decrease in cell levels at S phase at IC50 after 48 to 72 hrs by propidium iodide staining-based flow cytometric method; format: functional; method in brief: as §1
Homo sapiens [28] = species on record: Homo sapiens; assay: Cell cycle arrest in human STO cells assessed as decrease in cell levels at S phase at IC50 after 48 to 72 hrs by propidium iodide staining-based flow cytometric method; format: functional; method in brief: as §1
[29] = Cell cycle arrest in human MP8 cells assessed as mitotic cells at 18 nM after 72 hrs by MPM2 staining-based fluorescence microscopic analysis relative to control; format: functional
[30] = Cell cycle arrest in human STO cells assessed as mitotic cells at 1 nM after 72 hrs by MPM2 staining-based fluorescence microscopic analysis relative to control; format: functional
Homo sapiens [31] = species on record: Homo sapiens; assay: Cell cycle arrest in human MP4 cells assessed as decrease in cell levels at G1 phase at IC50 after 48 to 72 hrs by propidium iodide staining-based flow cytometric method; format: functional; method in brief: as §1
Homo sapiens [32] = species on record: Homo sapiens; assay: Cell cycle arrest in human STO cells assessed as decrease in cell levels at G1 phase at IC50 after 48 to 72 hrs by propidium iodide staining-based flow cytometric method; format: functional; method in brief: as §1
Tubulin (Sus scrofa) [33] = target: T2, Tubulin (Sus scrofa); assay: Induction of GTP-induced porcine tubulin polymerization at 10 uM measured every minute up to 60 mins relative to control; format: protein assay; method in brief: as §4
[34] = Cell cycle arrest in human MP8 cells assessed as mitotic cells at 13 nM after 72 hrs by MPM2 staining-based fluorescence microscopic analysis relative to control; format: functional
Tubulin (Homo sapiens) [35] = target: T1, Tubulin (Homo sapiens); assay: Inhibition of tubulin polymerization in human STO cells at 2 nM after 24 hrs by Western blot analysis relative to soluble fraction of tubulin; format: cell-based
[36] = Cell cycle arrest in human STO cells assessed as mitotic cells at 2 nM after 72 hrs by MPM2 staining-based fluorescence microscopic analysis relative to control; format: functional
Tubulin (Homo sapiens) [37] = target: T1, Tubulin (Homo sapiens); assay: Inhibition of tubulin polymerization in human MP4 cells at 10 nM after 24 hrs by Western blot analysis relative to soluble fraction of tubulin; format: cell-based

## COc1ccc(Cn2cc3c(c2-c2cc(OC)c(OC)c(OC)c2)CCc2cnoc2-3)cc1N
Homo sapiens [1]
  Activity: Active
Tubulin (Homo sapiens) [2]
  inhibition: Active
Homo sapiens [3]
  Activity: Tde
[4]
  IC50: 160 nM
[5]
  Activity: 30 - 50%
[6]
  Activity: Non-Toxic
Homo sapiens [7]
  Activity: Active
[8]
  Activity: Non-Toxic
Homo sapiens [9]
  Activity: Active
[10]
  Activity: Non-Toxic
Homo sapiens [11]
  Activity: Tde
Tubulin (Sus scrofa) [12]
  inhibition: Active
[13]
  inhibition in vivo at 5 mg/kg: 59%
[14]
  IC50: 70 nM
[15]
  IC50: 130 nM
Homo sapiens [16]
  Activity: Tde
Homo sapiens [17]
  Activity: Active
[18]
  fold change (FC): 35
WI-38
  IC50: > 100000 nM
[19]
  growth inhibition (GI): Active
Tubulin (Homo sapiens) [20]
  inhibition: Active
[21]
  Activity: 30 - 50%
Homo sapiens [22]
  Activity: Active
Homo sapiens [23]
  Activity: Tde
[24]
  fold change (FC): 38.5

## COc1ccc(Cn2cc3c(c2-c2cc(OC)c(OC)c(OC)c2)CCc2cnoc2-3)cc1
[19]
  growth inhibition (GI): Active

## COc1ccc(Cn2cc3c(c2-c2cc(OC)c(OC)c(OC)c2)CCc2cnoc2-3)cc1[N+](=O)[O-]
[19]
  growth inhibition (GI): Active

## COc1ccc(Cn2cc3c(c2-c2ccccc2)CCc2cnoc2-3)cc1N
[19]
  growth inhibition (GI): Active

## COc1ccc(Cn2cc3c(c2-c2ccc(O)cc2)CCc2cnoc2-3)cc1
[19]
  growth inhibition (GI): Active

## CC(=O)O[C@H]1C(=O)[C@@]2(C)[C@H]([C@H](OC(=O)c3ccccc3)[C@]3(O)C[C@H](OC(=O)[C@H](O)[C@@H](NC(=O)c4ccccc4)c4ccccc4)C(C)=C1C3(C)C)[C@]1(OC(C)=O)CO[C@@H]1C[C@@H]2O [PACLITAXEL]
Homo sapiens [25]
  Activity: Active
Homo sapiens [26]
  Activity: Active
Homo sapiens [27]
  Activity: Active
Homo sapiens [28]
  Activity: Active
[29]
  Activity: 30 - 50%
[30]
  Activity: 30 - 50%
Homo sapiens [31]
  Activity: Active
Homo sapiens [32]
  Activity: Active
Tubulin (Sus scrofa) [33]
  Activity: Active

## COc1ccc(Cn2cc3c(c2-c2ccccc2)CCc2cnoc2-3)cc1
[19]
  growth inhibition (GI): Active

## COc1ccc(Cn2cc3c(c2-c2ccc(OC)cc2)CCc2cnoc2-3)cc1
[19]
  growth inhibition (GI): Active

## CCC1=C[C@@H]2CN(C1)Cc1c([nH]c3ccccc13)[C@@](C(=O)OC)(c1cc3c(cc1OC)N(C)[C@H]1[C@@](O)(C(=O)OC)[C@H](OC(C)=O)[C@]4(CC)C=CCN5CC[C@]31[C@@H]54)C2 [VINORELBINE]
Homo sapiens [25]
  Activity: Active
Homo sapiens [26]
  Activity: Active
[34]
  Activity: 30 - 50%
Tubulin (Homo sapiens) [35]
  inhibition: Active
[36]
  Activity: 30 - 50%
Homo sapiens [27]
  Activity: Active
Tubulin (Sus scrofa) [12]
  inhibition: Active
Homo sapiens [28]
  Activity: Active
Tubulin (Homo sapiens) [37]
  inhibition: Active
Homo sapiens [31]
  Activity: Active
Homo sapiens [32]
  Activity: Active
